Assay [1] has as its target T1, Oxysterols receptor LXR-alpha (Homo sapiens, UniProt Q13133).
T1 sequence (Q13133 whole entry): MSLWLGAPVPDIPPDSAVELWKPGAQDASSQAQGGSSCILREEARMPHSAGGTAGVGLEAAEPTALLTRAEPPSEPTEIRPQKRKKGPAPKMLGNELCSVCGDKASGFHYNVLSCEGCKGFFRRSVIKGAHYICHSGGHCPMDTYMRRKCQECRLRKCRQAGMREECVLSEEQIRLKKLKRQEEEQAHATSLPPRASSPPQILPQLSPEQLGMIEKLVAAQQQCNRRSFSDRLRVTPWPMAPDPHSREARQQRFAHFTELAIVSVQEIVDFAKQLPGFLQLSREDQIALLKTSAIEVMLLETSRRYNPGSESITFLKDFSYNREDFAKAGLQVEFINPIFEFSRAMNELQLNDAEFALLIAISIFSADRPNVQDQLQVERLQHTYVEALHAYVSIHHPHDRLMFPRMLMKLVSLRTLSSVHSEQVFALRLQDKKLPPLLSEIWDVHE
Put plainly: Binding affinity to LXRalpha (unknown origin).

Assay [2] deals with T2, Oxysterols receptor LXR-beta (Homo sapiens) (UniProt P55055).
T2 sequence (whole entry): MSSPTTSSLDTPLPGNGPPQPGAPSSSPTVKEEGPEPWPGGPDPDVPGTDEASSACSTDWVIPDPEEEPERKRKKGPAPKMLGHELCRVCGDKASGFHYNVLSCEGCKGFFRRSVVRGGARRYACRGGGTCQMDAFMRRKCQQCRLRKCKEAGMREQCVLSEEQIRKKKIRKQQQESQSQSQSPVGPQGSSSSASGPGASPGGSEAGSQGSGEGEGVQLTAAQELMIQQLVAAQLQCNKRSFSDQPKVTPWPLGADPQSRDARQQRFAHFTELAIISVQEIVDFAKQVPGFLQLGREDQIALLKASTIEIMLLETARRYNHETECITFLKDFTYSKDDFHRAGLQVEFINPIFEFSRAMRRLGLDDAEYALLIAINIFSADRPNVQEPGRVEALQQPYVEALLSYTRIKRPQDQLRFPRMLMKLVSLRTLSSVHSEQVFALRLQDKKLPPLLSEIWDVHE
As to the kind of experiment: Induction of recruitment of D22 peptide to LXRbeta (unknown origin) by TR-FRET LXR-alpha co-activator assay. In general terms: Time-resolved FRET reads energy transfer from a long-lived donor to a nearby acceptor.

For assay [3], the target named is T3, Oxysterols receptor LXR-alpha (Homo sapiens) (UniProt Q13133).
T3 sequence (whole entry): T1 sequence (Q13133 whole entry)
Put plainly: Induction of recruitment of Trap220 peptide to LXRalpha (unknown origin) by TR-FRET LXR-alpha co-activator assay. In a few lines: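 Cell-free LanthaScreen TR-FRET LXR-α co-activator recruitment assay, run per kit instructions, with T0901317 as reference agonist.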

For assay [4], the target named is T4, Oxysterols receptor LXR-beta (Homo sapiens, UniProt P55055).
T4 sequence (P55055 whole entry): T2 sequence (whole entry)
As to the kind of experiment: Binding affinity to LXRbeta (unknown origin).

Assay [5] deals with HepG2. Put plainly: Reduction in lipid accumulation in human HepG2 cells at 1 microM by Oil Red O staining. It counts as functional, cell-based.
Assay [6] addresses T3, Oxysterols receptor LXR-alpha (Homo sapiens). Put plainly: Agonist activity at LXRalpha (unknown origin) transfected in human CHO-K1 cells assessed as induction of transactivation at 50 to 200 microM by luciferase reporter gene transactivation assay relative to control. It counts as cell-based. In a few lines: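 CHO-K1 cells in DMEM/F12 with 10% heat-inactivated FBS and 1% penicillin/streptomycin, co-transfected with pGL4.35 GAL4-UAS luciferase reporter, pSV-β-galactosidase and a human LXRα plasmid (pFN26A). After 24 h, cells were treated 24 h with 50, 100 or 200 µM. Firefly luciferase was normalized to β-galactosidase in the same lysate and expressed vs control, mean ± SE, n = 3.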
On the technique in general: In a reporter assay the amount or activity of a reporter protein is the signal.

Assay [7] concerns the target Oxysterols receptor LXR-beta (Homo sapiens) (UniProt P55055). Put plainly: Agonist activity at LXRbeta (unknown origin) transfected in human CHO-K1 cells assessed as induction of transactivation by luciferase reporter gene transactivation assay relative to control.
Assay [8] deals with RAW264.7. Put plainly: Induction of cholesterol efflux in mouse RAW264.7 cells assessed as reduction in cellular cholesterol level at 100 microM relative to control. It counts as functional. Details: scale not given: the % may be the effect or the level left.
Assay [9] has as its system HepG2. As to the kind of experiment: Reduction in lipid accumulation in human HepG2 cells at 50 microM by Oil Red O staining. It counts as functional, cell-based.
The test system of assay [10] is HepG2. Put plainly: Downregulation of SREBP-1c mRNA expression in human HepG2 cells at 50 to 100 microM by qPCR. Type of assay: functional. The gist of the method: (§1)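 Cells were preincubated 24 h in DMEM, then exposed 24 h to 50 or 100 µM (final) at 37 °C in 5% CO2. Vehicle was 1% DMSO, and each treatment was run at least in triplicate. Total RNA was extracted and transcripts were measured by qPCR relative to vehicle control, mean ± SE, n = 3.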

The test system of assay [11] is RAW264.7. Put plainly: Induction of LXR-responsive genes in mouse RAW264.7 cells assessed as increase in Abca1 mRNA expression measured at 50 to 100 microM by qPCR. It counts as functional, cell-based. The gist of the method:
as §1

For assay [12], the system named is HepG2. Put plainly: Reduction in lipid accumulation in human HepG2 cells at 100 microM by Oil Red O staining. It counts as functional, cell-based.
For assay [13], the system named is HepG2. Put plainly: Downregulation of LXRalpha protein expression in human HepG2 cells at 50 to 100 microM by immunoblotting. It counts as functional. In a few lines:
(§2)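 Cells were preincubated 24 h in DMEM, then treated 24 h with 50 or 100 µM alongside a 1% DMSO vehicle. They were lysed in ice-cold Tris-HCl pH 7.4/EDTA/NaCl/0.5% Triton X-100 buffer with protease inhibitors. 30 µg protein was run on 10% SDS-PAGE and transferred to nitrocellulose. Blots were probed with target antibodies, with α-tubulin as reference, n = 3.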
For orientation: In western blotting, separated proteins are transferred to a membrane and probed.

The test system of assay [14] is RAW264.7. Put plainly: Induction of cholesterol efflux genes in mouse RAW264.7 cells assessed as increase in LXRalpha protein expression measured at 100 microM by immunoblotting. It counts as functional, cell-based. The gist of the method:
as §2

Assay [15] relates to RAW264.7. As to the kind of experiment: Induction of cholesterol efflux genes in mouse RAW264.7 cells assessed as increase in LXRbeta protein expression measured at 100 microM by immunoblotting. It counts as functional, cell-based. The gist of the method:
as §2

The subject of assay [16] is HepG2. As to the kind of experiment: Downregulation of LXRalpha mRNA expression in human HepG2 cells at 50 to 100 microM by qPCR. It counts as functional. The gist of the method: as §1
Assay [17] deals with HepG2. Put plainly: Downregulation of SREBP-1c protein expression in human HepG2 cells at 50 to 100 microM by immunoblotting. Type of assay: functional. In a few lines: as §2
Assay [18] has as its system RAW264.7. Put plainly: Induction of LXR-responsive genes in mouse RAW264.7 cells assessed as increase in Abca1 mRNA expression measured at 50 to 100 microM by qPCR.
In assay [19] the test system is RAW264.7. As to the kind of experiment: Induction of cholesterol efflux genes in mouse RAW264.7 cells assessed as increase in LXRbeta mRNA expression measured by qPCR. It counts as functional, cell-based. In a few lines:
as §1

For assay [20], the system named is HepG2. Put plainly: Downregulation of FAS protein expression in human HepG2 cells at 50 to 100 microM by immunoblotting. Type of assay: functional. The gist of the method: as §2
For assay [21], the system named is RAW264.7. As to the kind of experiment: Induction of cholesterol efflux genes in mouse RAW264.7 cells assessed as increase in LXRbeta mRNA expression measured at 100 microM by qPCR. Type of assay: functional. In a few lines:
as §1

In assay [22] the test system is RAW264.7. As to the kind of experiment: Induction of cholesterol efflux in mouse RAW264.7 cells assessed as reduction in cellular cholesterol level at 100 microM in presence of higher cholesterol relative to control. Details: scale not given: the % may be the effect or the level left. Type of assay: functional.
Assay [23] deals with HepG2. As to the kind of experiment: Downregulation of FAS mRNA expression in human HepG2 cells at 50 to 100 microM by qPCR. It counts as functional. The gist of the method:
as §1

In assay [24] the test system is RAW264.7. As to the kind of experiment: Induction of cholesterol efflux genes in mouse RAW264.7 cells assessed as increase in LXRbeta mRNA expression measured at 50 microM by qPCR. Type of assay: functional. The gist of the method: as §1
The target of assay [25] is Oxysterols receptor LXR-beta (Homo sapiens) (UniProt P55055). Put plainly: Agonist activity at LXRbeta (unknown origin) transfected in human CHO-K1 cells assessed as induction of transactivation at 100 microM by luciferase reporter gene transactivation assay relative to control.
In assay [26] the test system is RAW264.7. Put plainly: Induction of LXR-responsive genes in mouse RAW264.7 cells assessed as increase in ABCA1 protein expression measured at 100 microM by immunoblotting. Type of assay: functional, cell-based. The gist of the method: as §2
Assay [27] concerns RAW264.7. Put plainly: Induction of cholesterol efflux genes in mouse RAW264.7 cells assessed as increase in LXRalpha mRNA expression measured at 50 to 100 microM by qPCR. Type of assay: functional. In a few lines: as §1
For assay [28], the target named is Oxysterols receptor LXR-beta (Homo sapiens) (UniProt P55055). As to the kind of experiment: Agonist activity at LXRbeta (unknown origin) transfected in human CHO-K1 cells assessed as induction of transactivation at 50 microM by luciferase reporter gene transactivation assay relative to control.
For assay [29] the target is unchanged. As to the kind of experiment: Agonist activity at LXRbeta (unknown origin) transfected in human CHO-K1 cells assessed as induction of transactivation at 200 microM by luciferase reporter gene transactivation assay relative to control.
Assay [30] relates to HepG2. Put plainly: Downregulation of SCD-1 mRNA expression in human HepG2 cells at 50 to 100 microM by qPCR. It counts as functional. The gist of the method:
as §1

Each structure is given as a SMILES string. pEC50: −log10 of the molar value. Active and inactive are the calls of the source. The calls are words filed in the database; no cut-off is given here.

As for `CCN(c1ccc(C(O)(C(F)(F)F)C(F)(F)F)cc1)S(=O)(=O)c1ccccc1`, the pEC50 is 6.49 in assay [1] and 8.00 in assay [4]. Moreover, the Activity entry in assay [2] and in assay [3] was “Dose-dependent effect” each time. Moreover, in the assay with HepG2 [5], the outcome was inactive.

Turning to `CC12CCC(CC1)C(C)(C)O2` [EUCALYPTOL], the Activity in assay [6] was over 75%; in [7], “Dose-dependent effect”; in the assay on RAW264.7 [8] it was 17%; with RAW264.7 [19], “Dose-dependent effect”; in the assay on RAW264.7 [21], 50%; in the assay with RAW264.7 [22] it was 17%. The Activity in the assay on RAW264.7 [24] stood at 35%; with RAW264.7 [27], 20%. The result in assay [2] and in assay [3] was inactive. For the same compound, the result in the assay on HepG2 [9], in the assay on RAW264.7 [11], in the assay with HepG2 [12], in the assay with RAW264.7 [14], in the assay on RAW264.7 [15] and in the assay with RAW264.7 [18] was Active. Also, the outcome with RAW264.7 [26] was Active. Besides, the “inhibition (INH)” value in the assay with HepG2 [10] is given as 25%; in the assay on HepG2 [13], 40%; in the assay on HepG2 [16], 10%; in the assay with HepG2 [17], 25%; in the assay with HepG2 [20], 50%; in the assay on HepG2 [23] it was 24%. The “inhibition (INH)” value in the assay on HepG2 [30] worked out at 30%. Further, the fold change (FC) was found to be 2 in [25], 1.4 in assay [28] and 2.3 in assay [29].

Broadly, the pEC50 is −log10 of the EC50, conventionally taken in molar units.
